In ChEMBL document CHEMBL4513216, “Probing the Open Global Health Chemical Diversity Library for Multistage-Active Starting Points for Next-Generation Antimalarials” (ACS Infect Dis, 2020) one finds cytotoxicity data, which are given here for 96 molecules.

The data set can be described thus: Toxicity liver stage against HepG2, at 10uM. The format is cell-based. The settings on record: human, HepG2-A16-CD81EGFP cells; read-out: INHIBITION
Further details: test concentration 10 uM, cell line HepG2-A16-CD81EGFP. An outline of the steps: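 Uninfected HepG2-A16-CD81EGFP cells, 3 × 10^3 per well, 1536-well, plated on prespotted compound at 10 μM final, parasite-free screening media added to match infected plates; puromycin 10 μM positive, DMSO 0.5% negative; run in parallel with 48 h PbLuc assay at 37 °C, 5% CO2; viability by CellTiter-Glo luminescence, normalized to controls.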

With `COc1ccc(CN(Cc2cnc(N)nc2)CC2CCCO2)c(OC)c1` (stereo unspecified), the cytotoxicity at 10 µM is -0.438%.

Take `COc1ccc(Cl)cc1CS(=O)(=O)CC(=O)N(C)Cc1ccccc1F`: the cytotoxicity at 10 µM amounted to 2.53%.

As for `O=C(NCC(F)(F)F)C1CSCN1S(=O)(=O)c1ccccc1F` (stereo unspecified), the cytotoxicity at 10 µM is -16.3%.

`Cc1nnc2n1CCN(CC(=O)N1CCc3ccccc3C1)C2`: the cytotoxicity at 10 µM is -9.27%.

Take `Cc1cc(C(=O)N2CCCC(C)C2)ccc1NCc1nc(C2CC2)no1` (stereo unspecified): the cytotoxicity at 10 µM was -8.38%.

With `COCCNC(=O)c1ccc2c(=O)n3c(nc2c1)CCN(C)CC3`, the cytotoxicity at 10 µM is -1.02%.

As for `Cc1nc(C2CCN(S(C)(=O)=O)CC2)nc(N2CCCC2)c1C`, the cytotoxicity at 10 µM was determined as 4.48%.

Take `Cn1cccc1C(=O)N1C[C@H]2CN(Cc3cccs3)C[C@H]2C1`: the cytotoxicity at 10 µM was 2.02%.

For `COCCNC(=O)[C@@H]1CC[C@@H]2[C@@H](CCN2Cc2cnn(C)c2)O1`, the cytotoxicity at 10 µM was -12.2%.

With `Cc1ccn(-c2ccccc2NCc2cscn2)n1`, the cytotoxicity at 10 µM was determined as 13.2%.

For the molecule `Cn1nc2c(c1NC(=O)c1cccs1)CCC2`, the cytotoxicity at 10 µM was 6.16%.

As for `CCOC(=O)N1CCN(c2nc(CCN)nc3sc(C)c(C)c23)CC1`, the cytotoxicity at 10 µM was -43.4%.

For the molecule `CC(C)NC(=O)Nc1ccc2c(c1)ncn2CC(=O)NCCN(C)C`, the cytotoxicity at 10 µM is -8.15%.

Consider `O=C(c1ccc2[nH]c(=O)[nH]c2c1)N1CCC(Nc2cccnn2)CC1`, for which the cytotoxicity at 10 µM came to 0.00528%.

Regarding `CCn1cc(CN2CCCC2c2nc(-c3ccccc3)no2)cc1C#N` (stereo unspecified), the cytotoxicity at 10 µM was 0.165%.

Take `Cc1c(CN2CCc3[nH]cnc3C2C(=O)O)[nH]c2ccc(F)cc12` (stereo unspecified): the cytotoxicity at 10 µM was -4.23%.

Turning to `CC(=O)c1ccc(C(=O)N2C[C@@H](CN3CCCC3)[C@@H](CO)C2)cc1`, the cytotoxicity at 10 µM was -0.434%.

For the molecule `COc1cccc(CN(Cc2ccco2)Cc2[nH]cnc2C)c1`, the cytotoxicity at 10 µM came to 3.77%.

`CN(CC1CCCCO1)C(=O)c1ccnc(OC2CCC2)c1` (stereo unspecified): the cytotoxicity at 10 µM was -7.63%.

Turning to `CC(O)CCN(C)c1nc2ccccc2c(=O)[nH]1` (stereo unspecified), the cytotoxicity at 10 µM was found to be 12.6%.

Turning to `COc1cc(NC(=O)c2ccc(F)cc2Cl)c(C(=O)N(C)C)cc1OC`, the cytotoxicity at 10 µM is -11.1%.

For the molecule `CC(C)N(Cc1ccccn1)C(=O)CN(C)C(=O)c1cccs1`, the cytotoxicity at 10 µM is 2.31%.

As to `Cc1nnc([C@@H]2CC[C@@H]3[C@@H](CCN3S(=O)(=O)C3CC3)O2)o1`, the cytotoxicity at 10 µM is -77%.

Turning to `Cc1cc(CN2CCC3(CC2)COC(COCC2CC2)C3)no1` (stereo unspecified), the cytotoxicity at 10 µM is -107%.

On to `Cc1cc(-c2ccnn2C)nc(C2CCCN(S(C)(=O)=O)C2)n1` (stereo unspecified), for which the cytotoxicity at 10 µM is 3.33%.

Regarding `CCS(=O)(=O)NCCNC(=O)c1cc(Cl)c2c(c1)OCCCO2`, the cytotoxicity at 10 µM was 5.98%.

As for `CCCNC(=O)c1cc2c(nc1O)CCC(C)C2` (stereo unspecified), the cytotoxicity at 10 µM worked out at 0.717%.

As to `Cc1cccc(Oc2ccccc2CNC(=O)C2CCNC(=O)C2)c1` (stereo unspecified), the cytotoxicity at 10 µM amounted to 3.6%.

With `Cc1ccsc1CN(C)Cc1nc2c(cnn2C)c(=O)[nH]1`, the cytotoxicity at 10 µM is -0.575%.

Turning to `Cc1nc[nH]c1-c1nc2cc(S(=O)(=O)N3CCCC3)ccc2n1C`, the cytotoxicity at 10 µM was -14.2%.

For `Cc1cccc(S(=O)(=O)NC2CCN(CC(F)(F)F)C2)c1` (stereo unspecified), the cytotoxicity at 10 µM stood at 0.741%.

Consider `CCOc1ccc(C(=O)CCC(=O)N(C)Cc2nc(C)c[nH]2)cc1C`, for which the cytotoxicity at 10 µM is -5.45%.

Regarding `COc1ccc(Br)c(C(=O)NC(CC(=O)O)c2cccs2)c1` (stereo unspecified), the cytotoxicity at 10 µM was -3.48%.

Turning to `CCOc1ncccc1NC(=O)N1CCN(c2ccc(O)cc2)CC1`, the cytotoxicity at 10 µM was -9.92%.

In the case of `CCCn1nc2c(cc1=O)CN(Cc1nnc(C3CC3)o1)CC2`, the cytotoxicity at 10 µM came to 2.11%.

Take `Cc1ccnc(C2CN(c3ccnc(C)n3)C2)n1`: the cytotoxicity at 10 µM was -2.4%.

Consider `O=S(=O)(Cc1ccccc1)NCc1ccco1`, for which the cytotoxicity at 10 µM stood at 0.0906%.

On to `Cc1cc(N2CCCC2c2cc(Nc3cnccn3)nc(C)n2)ncn1` (stereo unspecified), for which the cytotoxicity at 10 µM is -14%.

Regarding `O=C(c1ncccn1)N1C[C@@H]2COC[C@]2(COCc2cccnc2)C1`, the cytotoxicity at 10 µM is -1.9%.

For the molecule `CCC/C=C/c1ccc(CN2CCCC2)cn1`, the cytotoxicity at 10 µM was -16.1%.

For `Cc1cc(C(=O)N[C@H]2CN(CCO)C[C@@H]2C2CC2)sc1C`, the cytotoxicity at 10 µM came out at 1.18%.

With `Cc1ccccc1CC(=O)N1C[C@@H](O)[C@H](N2CCC(F)(F)CC2)C1`, the cytotoxicity at 10 µM is -14%.

Regarding `Cc1cnc(N2CCN(C(C)C(N)=O)CC2)nc1` (stereo unspecified), the cytotoxicity at 10 µM stood at 0.399%.

With `OCCOc1nc(-c2ccccc2Cl)no1`, the cytotoxicity at 10 µM is -10.5%.

As for `Cn1c(C2CCCN2C(=O)CN2CSCC2=O)nc2ccccc21` (stereo unspecified), the cytotoxicity at 10 µM is 7.81%.

Take `CN(Cc1ccco1)C1CCC12CCN(C(=O)C1CCOCC1)CC2` (stereo unspecified): the cytotoxicity at 10 µM was -2.92%.

`Cc1cc(O)ncc1NS(=O)(=O)c1cccc(F)c1F`: the cytotoxicity at 10 µM came to 0.753%.

For the molecule `CC(C)OCCC(=O)NCC(O)c1c(Cl)cccc1Cl` (stereo unspecified), the cytotoxicity at 10 µM was -6.93%.

As for `COCCN1CCC(NCc2ccc(F)cc2F)C1` (stereo unspecified), the cytotoxicity at 10 µM is -2.67%.

In the case of `Cc1cc(O)c(OCC(=O)Nc2nc3c(s2)CCCC3)cn1`, the cytotoxicity at 10 µM came to 12.8%.

Regarding `Cc1csc(CN(C)S(=O)(=O)c2ccc(C)c(N(C)C)c2)n1`, the cytotoxicity at 10 µM came to 13.7%.

`Cc1cc(C(=O)NCc2ccc(-c3n[nH]cc3C(=O)N(C)C)cc2)on1`: the cytotoxicity at 10 µM came out at 4.29%.

Take `NCCO[C@H]1C[C@@H](O)C12CCN(Cc1c(F)cccc1F)CC2`: the cytotoxicity at 10 µM is -20%.

Take `Cc1ccccc1Oc1ncccc1CNS(C)(=O)=O`: the cytotoxicity at 10 µM was -22.1%.

Regarding `CC1=Nc2c(c(=O)[nH]n2C2CCCCC2)C(c2cccnc2)S1` (stereo unspecified), the cytotoxicity at 10 µM is 6.72%.

Turning to `Cc1ccc(Cc2sc(NC(=O)C(C)S(C)(=O)=O)nc2C)cc1` (stereo unspecified), the cytotoxicity at 10 µM came out at 13.1%.

Regarding `COc1cnc(C2(O)CCN(C(=O)c3ccncc3)CC2)c(OC)n1`, the cytotoxicity at 10 µM was -4.38%.

With `Cc1nnsc1CN(C)C(=O)CN1CC2(CCNCC2)OC1=O`, the cytotoxicity at 10 µM worked out at 11.4%.

Regarding `Cc1cnc(C(=O)N2Cc3ccccc3OC3(CCOCC3)C2)cn1`, the cytotoxicity at 10 µM is -1.54%.

`Cn1c(=O)c2c(n3ncnc13)NC(=O)CC2c1cccc(Br)c1` (stereo unspecified): the cytotoxicity at 10 µM worked out at 7.83%.

With `O=C(c1ccoc1)N1CCCC2(CCC(=O)N2Cc2cccnc2)C1` (stereo unspecified), the cytotoxicity at 10 µM is -4.41%.

On to `CCc1nnc(CNCC2CCN(CC(O)c3ccccc3)CC2)o1` (stereo unspecified), for which the cytotoxicity at 10 µM is -1.49%.

Turning to `CC(C)[C@H]1CN(Cc2ccccn2)C[C@@H]1NC(=O)CC1CCC1`, the cytotoxicity at 10 µM was -2.57%.

Regarding `COc1c(C2CCCN2C(=O)c2cc(C)on2)c(C)nn1C` (stereo unspecified), the cytotoxicity at 10 µM stood at 0.407%.

For `CC(CO)CNC(=O)c1cc2cccc(F)c2o1` (stereo unspecified), the cytotoxicity at 10 µM was found to be 8.13%.

Turning to `O=c1n(CCSCCOc2ccc(Br)cc2)nc2ccccn12`, the cytotoxicity at 10 µM was determined as 10%.

In the case of `CCOCCCNc1nc(CS(=O)(=O)c2ccccc2)cs1`, the cytotoxicity at 10 µM was determined as 9.75%.

Regarding `Cc1nc(NC2(CN3CCCCC3)CCCCC2)c2cnn(C)c2n1`, the cytotoxicity at 10 µM came out at 3.94%.

For the molecule `COc1ccc(CNC(=O)N2CCCC(Nc3ccccc3)C2)cn1` (stereo unspecified), the cytotoxicity at 10 µM was -4.57%.

`Cc1cc(CN(C)C(=O)NC2CCN(C3CC3)CC2)no1`: the cytotoxicity at 10 µM is -3.6%.

Turning to `CC1=NN(c2ccc(C(=O)OCCNC(=O)c3ccncc3)cc2)CC1`, the cytotoxicity at 10 µM was -3.62%.

Turning to `Cc1nc(CN2CCN(CCOc3ccc(C(C)C)c(C)c3)CC2)no1`, the cytotoxicity at 10 µM was -11.2%.

Turning to `CCOC(=O)N1CCN(CC(=O)Nc2ccc(F)cc2Cl)CC1`, the cytotoxicity at 10 µM is 6%.

For the molecule `Cc1nn(CC(C)C)c(N(C)C)c1CNCc1ccc2c(c1)OCO2`, the cytotoxicity at 10 µM was -1.05%.

On to `CC(C)N1CCCC(c2cc(C(F)(F)F)nc3nccn23)C1` (stereo unspecified), for which the cytotoxicity at 10 µM was -11.1%.

In the case of `CC(C)CCN1C[C@@H]2C[C@H](C(=O)NCC(C)C)[C@H](C1)O2`, the cytotoxicity at 10 µM was found to be 5.9%.

Regarding `Cc1ccccc1CN(C)C(=O)CCc1nc(-c2nnc[nH]2)no1`, the cytotoxicity at 10 µM is -42.1%.

As to `Cc1cnc(-c2nc(NC3CC3)ncc2-c2onc(C)c2C)cn1`, the cytotoxicity at 10 µM was -27.9%.

In the case of `CC(C)c1n[nH]c(C2CN(C(=O)c3cc(Cl)c[nH]3)CCO2)n1` (stereo unspecified), the cytotoxicity at 10 µM is -5.64%.

As for `CNC(=O)CN1CCCC12CCN(Cc1c[nH]cn1)CC2`, the cytotoxicity at 10 µM turned out to be 0.312%.

`c1cc(-c2ccc3c(c2)CCC32CCN(c3nncs3)CC2)co1`: the cytotoxicity at 10 µM was -2.07%.

Take `O=C(c1cc(F)cc(F)c1)N1CCC(O)(C(F)(F)F)CC1`: the cytotoxicity at 10 µM amounted to 7.08%.

With `O=C(NS(=O)(=O)c1ccccc1Cl)c1cccc2c1OCCO2`, the cytotoxicity at 10 µM is -11%.

Consider `Cn1ccc(C2CCCCCN2C(=O)c2cccnc2)n1` (stereo unspecified), for which the cytotoxicity at 10 µM turned out to be 6.16%.

Turning to `CCc1nc(C)c(C(=O)NCCNc2ncnc3sccc23)s1`, the cytotoxicity at 10 µM worked out at 41.1%.

`CCN1CCN(C(C)CNC(=O)Nc2nnc(C(C)C)s2)CC1` (stereo unspecified): the cytotoxicity at 10 µM worked out at 1.06%.

For `Cc1nonc1C(=O)N1CCCC(c2ncncc2-c2ccncc2)C1` (stereo unspecified), the cytotoxicity at 10 µM came out at 1.41%.

With `O=C(NCc1ccccn1)c1cc2n(n1)CCNC2`, the cytotoxicity at 10 µM amounted to 1.19%.

For `COCCNC(=O)C1CN(Cc2csc(C)n2)Cc2ccnn2C1` (stereo unspecified), the cytotoxicity at 10 µM is -74.2%.

For the molecule `Cc1cc(C)n(CC2CCCCN2CCc2ccncc2)n1` (stereo unspecified), the cytotoxicity at 10 µM is -7.07%.

As for `CCCC1(CO)CCCN(C(=O)CNC(C)=O)C1` (stereo unspecified), the cytotoxicity at 10 µM amounted to 3.43%.

As to `Nc1nc(CCCNC(=O)c2ccccc2C2CCNC2)cs1` (stereo unspecified), the cytotoxicity at 10 µM is -3.06%.

Regarding `CCOCC(=O)N1C[C@@H]2CC[C@H](Oc3ccccc3)[C@@H]2C1`, the cytotoxicity at 10 µM is -16.1%.

As to `O=C(NCCc1ccc(Cl)s1)N1CCS(=O)(=O)CC1`, the cytotoxicity at 10 µM was 1.92%.

In the case of `Cc1cnccc1-c1cc(NCCO)nc2[nH]ccc12`, the cytotoxicity at 10 µM was determined as 13.8%.

Turning to `Cn1nc(COc2cccnc2)c2c1CCN(Cc1ccco1)C2`, the cytotoxicity at 10 µM was -5.57%.
